Source: article PMC5161575 (Nature, 2016)
Numbering of substitutions follows the chain as printed. Numbers in names are those of the source. Like-named read-outs stand apart in the source and are kept apart here. Blank lines part the entries; values can stand above or below the molecule they belong to.

Key:
[1] = target: KSR2 in purified KSR2-MEK1 complexes (Homo sapiens, UniProt Q6VAB6); assay: ATP^biotin probe-labelling competition; assay type: binding
BRAF(F667E) + KSR2:MEK1 = BRAF(F667E) + KSR2:MEK1 (Homo sapiens, UniProt Q6VAB6); assay: bio-layer inferometry; assay type: binding; settings: compound 25 μM
[2] = system: KSR-stimulated MEK and ERK phosphorylation in 293H cells; assay: KSR-driven MAPK signalling reconstitution; assay type: cell-based; settings: 5 μM, 2 h
[3] = target: MEK phosphorylation by BRAF or CRAF (Homo sapiens, UniProt Q6VAB6); assay: RAF phosphorylation assay of KSR2-MEK1 or MEK1 in vitro; assay type: biochemical; settings: KSR2-MEK1; compound 1 μM
[4] = system: MEK phosphorylation by BRAF or CRAF; assay: as above; assay type: biochemical; settings: KSR absent or KSR2(A690F) mutant; compound 1 μM
[5] = system: BRAF(V600E)-induced MAPK activation in 293H cells; assay: BRAF; assay type: cell-based; settings: 5 μM, 2 h
In short: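 They were then exposed for 2 h to DMSO or 5μM test compound, alongside a reference RAF inhibitor. Cells were collected and western blotted for phospho-MEK1/2 (Ser218/Ser222) and phospho-ERK1/2 (T202/Y204). Primary antibodies were applied overnight in 5% BSA TBS-T.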

[6] = system: Phospho-AMPK in HCT116 cells; assay: phospho-AMPK western blot; assay type: cell-based; settings: co-treatment with trametinib, 48 h
In short: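 HCT116 cells received test compound and/or a MEK inhibitor for 48 h. Lysates were western blotted for phospho-AMPK, phospho-ERK and total MEK, with primary antibodies overnight in 5% BSA TBS-T. Signal was detected by chemiluminescence on a CCD imager, and band intensities were quantified.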

[7] = system: ERK phosphorylation in HCT-116 cells; assay: phospho-ERK western blot; assay type: cell-based; settings: APS-2-79 treatment
MEK1 = MEK1 (Oryctolagus cuniculus, UniProt P29678); assay: ATP^biotin probe-labelling competition; assay type: binding, rabbit; settings: read-out: IC50 (ATP), MEK1; free ATP vs 2 μM ATP^biotin, KSR2-MEK1 complexes
In short: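 The probe transfers desthio-biotin onto active-site lysines of both KSR2 and MEK1. Biotin, total MEK and total KSR detected by western blot, giving probe-labelling versus ATP level for each partner.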

MEK1 (1-393) = MEK1 (1-393) (rabbit, UniProt P29678 1-393); assay: BLI
KSR2(KD):MEK1 complex = KSR2(KD):MEK1 complex (human | rabbit, UniProt Q6VAB6 634-950; P29678 1-393); assay: BLI

Molecule: COc1ccc(Nc2ncnc3cc(OC)c(OC)cc23)cc1.Cl [APS-1-70-1, 6,7-Dimethoxy-N-(4-methoxyphenyl)quinazolin-4-amine hydrochloride]
KSR2-MEK1 probe competition (in words) [1]: greatly diminished competition

Molecule: COc1cc2ncnc(Nc3ccc(OCc4ccccc4)cc3)c2cc1OC.O=C(O)C(F)(F)F [APS-2-12, N-(4-(Benzyloxy)phenyl)-6,7-dimethoxyquinazolin-4-amine 2,2,2-trifluoroacetate]
KSR2-MEK1 probe competition (in words) [1]: diminished

Molecule: COc1cc2ncnc(Nc3ccc(Oc4ccccc4)cc3)c2cc1OC.Cl [APS-1-68-2, 6,7-Dimethoxy-N-(4-phenoxyphenyl)quinazolin-4-amine hydrochloride]
KSR2-MEK1 probe competition (in words) [1]: competitor of probe-labelling

Molecule: COc1cc2nccc(Nc3ccc(Oc4ccccc4)cc3)c2cc1OC.Cl [APS-2-16, 6,7-Dimethoxy-N-(4-phenoxyphenyl)quinolin-4-amine hydrochloride]
KSR2-MEK1 probe competition (in words) [1]: moderately tolerated

B1: B-RAF (modified variant for high-yield expression in E. coli) (enzyme)
chain: RDSSDDWEIPDGQITVGQRIGSGSFGTVYKGKWHGDVAVKMLNVTAPTPQQLQAFKNEVGVLRKTRHVNILLFMGYSTKPQLAIVTQWCEGSSLYHHLHASETKFEMKKLIDIARQTARGMDYLHAKSIIHRDLKSNNIFLHEDNTVKIGDFGLATVKSRWSGSHQFEQLSGSILWMAPEVIRMQDSNPYSFQSDVYAFGIVLYELMTGQLPYSNINNRDQIIFMVGRGSLSPDLSKVRSNCPKRMKRLMAECLKKKRDERPSFPRILAEIEELARELSG
modifications: biotinylated with EZ-Link Sulfo-NHS-Biotin
Kd (MEK1 (1-393)): 0.051 µM

B2: B-RAF(F667E) (in the modified variant for E. coli expression) (enzyme)
chain: B1 chain with F224E
modifications: biotinylated with EZ-Link Sulfo-NHS-Biotin
Kd (KSR2(KD):MEK1 complex): 1.99 µM

Now from value to molecule, other results behind:

IC50 [1]: > 10 µM
KSR2-MEK1 probe competition (in words) [1]: essentially inactive
assembly of BRAF(F667E) and KSR2-MEK1 (in words) (BRAF(F667E) + KSR2:MEK1): did not impede
Molecule: COc1cc2ncnc(Nc3ccc(Oc4ccccc4)c(C)c3C)c2cc1OC.Cl [APS-3-77, N-(2,3-Dimethyl-4-phenoxyphenyl)-6,7-dimethoxyquinazolin-4-amine hydrochloride]

KSR-stimulated MEK phosphorylation by RAF [3]: markedly reduced
assembly of BRAF(F667E) and KSR2-MEK1 (in words) (BRAF(F667E) + KSR2:MEK1): did not associate
enhancement in the IC90 of trametinib on ERK phosphorylation [7]: twofold enhancement
Molecule: COc1cc2ncnc(Nc3ccc(Oc4ccccc4)cc3C)c2cc1OC.O=C(O)C(F)(F)F [APS-2-79, 6,7-Dimethoxy-N-(2-methyl-4-phenoxyphenyl)quinazolin-4-amine 2,2,2-trifluoroacetate]
KSR-stimulated MEK and ERK phosphorylation ([2]; KSR(A690F) mutant): significantly diminished the activity
KSR-stimulated MEK and ERK phosphorylation ([2]; wild-type KSR): suppressed
MEK phosphorylation by RAF [4]: inactive
BRAF(V600E)-induced MAPK activation [5]: does not affect
Phospho-AMPK [6]: remains unchanged

IC50 ([1]; read-out: IC50 (ATP), KSR2, free ATP vs 2 μM ATP^biotin, KSR2-MEK1 complexes): 86 µM
IC50 (MEK1): 133 µM
Molecule: Nc1ncnc2c1ncn2[C@@H]1O[C@H](COP(=O)(O)OP(=O)(O)OP(=O)(O)O)[C@@H](O)[C@H]1O [ATP, reference compound]

KSR2-MEK1 probe competition (in words) [1]: greatly diminished competition
Molecule: COc1cc2ncnc(Nc3ccc(O)cc3)c2cc1OC.Cl [APS-1-82-1, 4-((6,7-Dimethoxyquinazolin-4-yl)amino)phenol hydrochloride]

KSR2-MEK1 probe competition (in words) [1]: greatly diminished
Molecule: COc1cc2/c(=N/c3ccc(Oc4ccccc4)cc3)ncn(C)c2cc1OC [APS-3-6, (Z)-N-(6,7-Dimethoxy-1-methylquinazolin-4(1H)-ylidene)-4-phenoxyaniline]
